Laboratory results as given in ChEMBL document CHEMBL1687827, “Profiling the Aspergillus fumigatus proteome in response to caspofungin” (2011).
Activity calls are given as the source filed them. The calls are words filed in the database; no cut-off is given here.

Legend:
[1] = tested on: Aspergillus fumigatus; test: Induction of change in 4-hydroxyphenylpyruvate dioxygenase, putative protein level in iTRAQ-116 labelled secreted fraction of drug-susceptible Aspergillus fumigatus KU80 delta-akuB at 0.12 ug/ml after 48 hrs in YPD medium by MS (MS/MS) analysis relative to control; format: functional
Summary of the method: (§1)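 Conidia at 1 × 10⁵/ml grown shaking at 37°C in YPD with or without 0.12 μg/ml caspofungin; mycelia filtered at 24 or 48 h. Secreted fraction taken from the filtrate; cell wall/plasma membrane pellet recovered after French-press lysis and a 5,000 × g spin. Proteins trypsin-digested and iTRAQ-labelled, drug vs no-drug channels at each time, then 2D LC-MS/MS. Protein ratio is the median of ratios from uniquely assigned peptides after median normalization.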

[2] = tested on: Aspergillus fumigatus; test: Induction of change in IgE-binding gene expression in drug-susceptible Aspergillus fumigatus KU80 delta-akuB at 0.12 ug/ml after 48 hrs in YPD medium by microarray analysis relative to control; format: functional
Summary of the method: (§2)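 Mycelia grown in YPD ± 0.12 μg/ml caspofungin (1 × 10⁵ conidia/ml, 37°C, shaking) and harvested at 24 or 48 h. Total RNA extracted, DNase-treated and quality-checked; 2 μg labelled per TIGR SOP M007 and hybridized to whole-genome arrays. Three independent experiments with dye flip (6 replicates); drug vs untreated fold change.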

[3] = tested on: Aspergillus fumigatus; test: Induction of change in ribosomal protein S9 protein level in iTRAQ114 labelled secreted fraction of drug-susceptible Aspergillus fumigatus KU80 delta-akuB at 0.12 ug/ml after 24 hrs in YPD medium by MS (MS/MS) analysis relative to control; format: functional
Summary of the method: (§3)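 Conidia (1 × 10⁵/ml) grown in YPD, 37°C, 225 rpm, ± 0.12 μg/ml caspofungin; filtrate taken as secreted fraction, French-press lysate 5,000 × g pellet as cell wall/plasma membrane. Trypsin digests 8-plex iTRAQ-labelled (drug-free channels as references), pooled, 2D-chromatography, MS/MS. Median-normalized; protein ratio = median of unique-peptide ratios, log2 normalized.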

[4] = tested on: Aspergillus fumigatus; test: Induction of change in cytosolic small ribosomal subunit S15, putative protein level in iTRAQ114 labelled secreted fraction of drug-susceptible Aspergillus fumigatus KU80 delta-akuB at 0.12 ug/ml after 24 hrs in YPD medium by MS (MS/MS) analysis relative to control; format: functional; summary of the method: as §1
[5] = tested on: Aspergillus fumigatus; test: Induction of change in 60S acidic ribosomal protein P2 gene expression in drug-susceptible Aspergillus fumigatus KU80 delta-akuB at 0.12 ug/ml after 24 hrs in YPD medium by microarray analysis relative to control; format: functional; summary of the method: as §2
[6] = tested on: Aspergillus fumigatus; test: Induction of change in aconitate hydratase, mitochondrial protein level in iTRAQ-116 labelled secreted fraction of drug-susceptible Aspergillus fumigatus KU80 delta-akuB at 0.12 ug/ml after 48 hrs in YPD medium by MS (MS/MS) analysis relative to control; format: functional; summary of the method: as §1
[7] = tested on: Aspergillus fumigatus; test: Induction of change in IgE-binding protein level in iTRAQ-116 labelled secreted fraction of drug-susceptible Aspergillus fumigatus KU80 delta-akuB at 0.12 ug/ml after 48 hrs in YPD medium by MS (MS/MS) analysis relative to control; format: functional; summary of the method: as §1
[8] = tested on: Aspergillus fumigatus; test: Induction of change in ribosomal protein L27a protein level in iTRAQ114 labelled cell wall fraction of drug-susceptible Aspergillus fumigatus KU80 delta-akuB at 0.12 ug/ml after 24 hrs in YPD medium by MS (MS/MS) analysis relative to control; format: functional
[9] = tested on: Aspergillus fumigatus; test: Induction of change in 60s ribosomal protein yl6 protein level in iTRAQ114 labelled cell wall fraction of drug-susceptible Aspergillus fumigatus KU80 delta-akuB at 0.12 ug/ml after 24 hrs in YPD medium by MS (MS/MS) analysis relative to control; format: functional; summary of the method: as §1
[10] = tested on: Aspergillus fumigatus; test: Induction of change in extracellular thaumatin domain protein, putative gene expression in drug-susceptible Aspergillus fumigatus KU80 delta-akuB at 0.12 ug/ml after 48 hrs in YPD medium by microarray analysis relative to control; format: functional; summary of the method: as §2
[11] = tested on: Aspergillus fumigatus; test: Induction of change in Mitochondrial hypoxia-responsive domain protein level in iTRAQ-116 labelled cell wall fraction of drug-resistant Aspergillus fumigatus EMFR-S678P at 0.12 ug/ml after 24 hrs in YPD medium by MS (MS/MS) analysis relative to control; format: functional, organism-based
Summary of the method: (§4)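 Conidia at 1 × 10⁵/ml were grown at 37°C, shaking at 225 rpm, in YPD with or without 0.12 μg/ml caspofungin for 24 or 48 h. The culture filtrate was kept as the secreted fraction. Mycelia were lysed by French press in HEPES/glycerol/EDTA/PMSF/DTT buffer, and the 5,000 × g pellet was washed to give CW/PM. Proteins were reduced, alkylated and trypsin-digested at 37°C overnight, then iTRAQ-labelled and run by 2D LC-MS/MS. Ratios are the median of unique-peptide ratios, median-normalized, versus the no-drug control.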

[12] = tested on: Aspergillus fumigatus; test: Induction of change in allergen Asp F4 protein level in iTRAQ-118 labelled cell wall fraction of drug-resistant Aspergillus fumigatus EMFR-S678P at 0.12 ug/ml after 24 hrs in YPD medium by MS (MS/MS) analysis relative to control; format: functional; summary of the method: as §4
[13] = tested on: Aspergillus fumigatus; test: Induction of change in pyruvate decarboxylase PdcA, putative protein level in iTRAQ-118 labelled cell wall fraction of drug-resistant Aspergillus fumigatus EMFR-S678P at 0.12 ug/ml after 24 hrs in YPD medium by MS (MS/MS) analysis relative to control; format: functional, organism-based; summary of the method: as §4
[14] = tested on: Aspergillus fumigatus; test: Induction of change in transcriptional repressor TupA/RocA, putative protein level in iTRAQ-118 labelled cell wall fraction of drug-resistant Aspergillus fumigatus EMFR-S678P at 0.12 ug/ml after 24 hrs in YPD medium by MS (MS/MS) analysis relative to control; format: functional; summary of the method: as §4
[15] = tested on: Aspergillus fumigatus; test: Induction of change in peptidyl-prolyl cis-trans isomerase protein level in iTRAQ-118 labelled cell wall fraction of drug-resistant Aspergillus fumigatus EMFR-S678P at 0.12 ug/ml after 24 hrs in YPD medium by MS (MS/MS) analysis relative to control; format: functional; summary of the method: as §4
[16] = tested on: Aspergillus fumigatus; test: Induction of change in Class III chitinase ChiA1 protein level in iTRAQ114 labelled cell wall fraction of drug-susceptible Aspergillus fumigatus KU80 delta-akuB at 0.12 ug/ml after 24 hrs in YPD medium by MS (MS/MS) analysis relative to control; format: functional; summary of the method: as §4
[17] = tested on: Aspergillus fumigatus; test: Induction of change in 60S ribosomal protein P0 protein level in iTRAQ114 labelled cell wall fraction of drug-susceptible Aspergillus fumigatus KU80 delta-akuB at 0.12 ug/ml after 24 hrs in YPD medium by MS (MS/MS) analysis relative to control; format: functional; summary of the method: as §1
[18] = tested on: Aspergillus fumigatus; test: Induction of change in isocitrate dehydrogenase Idp1, putative protein level in iTRAQ-118 labelled cell wall fraction of drug-susceptible Aspergillus fumigatus KU80 delta-akuB at 0.12 ug/ml after 24 hrs in YPD medium by MS (MS/MS) analysis relative to control; format: functional; summary of the method: as §3
[19] = tested on: Aspergillus fumigatus; test: Induction of change in translation elongation factor eEF-3, putative protein level in iTRAQ-118 labelled cell wall fraction of drug-susceptible Aspergillus fumigatus KU80 delta-akuB at 0.12 ug/ml after 24 hrs in YPD medium by MS (MS/MS) analysis relative to control; format: functional; summary of the method: as §3

SMILES: CC[C@H](C)C[C@H](C)CCCCCCCCC(=O)N[C@H]1C[C@@H](O)[C@@H](NCCN)NC(=O)[C@@H]2[C@@H](O)CCN2C(=O)[C@H]([C@H](O)CCN)NC(=O)[C@H]([C@H](O)[C@@H](O)c2ccc(O)cc2)NC(=O)[C@@H]2C[C@@H](O)CN2C(=O)[C@H]([C@@H](C)O)NC1=O [CASPOFUNGIN]
- fold change (FC) [1]: >-16
- fold change (FC) [2]: 7.6
- fold change (FC) [3]: 1.1
- fold change (FC) [4]: -1
- fold change (FC) [5]: 4.3
- fold change (FC) [6]: 1.2
- fold change (FC) [7]: -1
- fold change (FC) [8]: 1.9
- fold change (FC) [9]: 1.6
- fold change (FC) [10]: -11.2
- Activity [11]: inactive
- fold change (FC) [12]: 1.07
- Activity [13]: inactive
- fold change (FC) [14]: 1.32
- fold change (FC) [15]: -1.15
- fold change (FC) [16]: -12.1
- fold change (FC) [17]: 2.1
- fold change (FC) [18]: -2.1
- fold change (FC) [19]: 2.1
